Here are results for two compounds from BindingDB's records for doi:10.1016/j.ejmech.2016.08.061 (South China University of Technology, 2017).

What is called kon is the second-order rate constant of association.

Assay [1] concerns the target Cholinesterase (Equus caballus, UniProt P81908). Kind of assay: Irreversible inhibition of equine serum BuChE assessed as second order carbamylation rate constant using S-butyrylthiocholine iodide as substrate preincubated up to 45 mins followed by substrate addition measured after 5 mins. Particulars: read-out: kon (M-1-s-1). In outline:
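Equine BChE, pH 8, 37°C, was preincubated for 1, 2, 4, 8, 15, 30 and 45 min with inhibitor at 1×10^-7 to 5×10^-6 M (seven levels). Residual activity was read by Ellman with BTCh and normalised to a water control at each time. kobs came from a one-phase exponential decay fit; k_I1 came from the linear kobs versus concentration relation.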

For assay [2], the target named is Cholinesterase (Homo sapiens, UniProt P06276). The assay can be described thus: Irreversible inhibition of human plasma BuChE assessed as second order carbamylation rate constant using S-butyrylthiocholine iodide as substrate preincubated up to 45 mins followed by substrate addition measured after 5 mins. Particulars: read-out: kon (M-1-s-1). The gist of the method:
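Diluted human plasma BChE was preincubated for 1–45 min with inhibitor at 5×10^-9, 1×10^-8, 2.5×10^-8 and 5×10^-8 M. Residual Ellman activity with BTCh at pH 8 was normalised to a water control. kobs came from a one-phase exponential fit; k_I1 came from the slope of kobs versus concentration.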

Chain of Cholinesterase (Equus caballus, UniProt P81908) (P81908 whole entry): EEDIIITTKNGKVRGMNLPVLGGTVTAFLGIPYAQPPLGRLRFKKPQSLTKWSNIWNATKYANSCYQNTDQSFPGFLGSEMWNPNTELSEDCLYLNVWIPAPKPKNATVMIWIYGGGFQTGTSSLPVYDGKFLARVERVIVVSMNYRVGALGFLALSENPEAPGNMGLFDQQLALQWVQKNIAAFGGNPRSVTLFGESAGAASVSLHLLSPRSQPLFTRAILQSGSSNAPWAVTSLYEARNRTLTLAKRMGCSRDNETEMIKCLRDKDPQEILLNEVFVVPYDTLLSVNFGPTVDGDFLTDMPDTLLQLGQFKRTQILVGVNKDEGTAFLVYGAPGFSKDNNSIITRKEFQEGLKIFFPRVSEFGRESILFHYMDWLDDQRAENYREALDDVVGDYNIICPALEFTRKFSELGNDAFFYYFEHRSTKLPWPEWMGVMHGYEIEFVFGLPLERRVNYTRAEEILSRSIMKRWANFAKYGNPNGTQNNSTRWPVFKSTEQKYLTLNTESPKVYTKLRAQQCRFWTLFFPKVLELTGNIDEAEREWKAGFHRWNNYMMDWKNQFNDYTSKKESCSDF
Chain of Cholinesterase (Homo sapiens, UniProt P06276) (P06276 whole entry): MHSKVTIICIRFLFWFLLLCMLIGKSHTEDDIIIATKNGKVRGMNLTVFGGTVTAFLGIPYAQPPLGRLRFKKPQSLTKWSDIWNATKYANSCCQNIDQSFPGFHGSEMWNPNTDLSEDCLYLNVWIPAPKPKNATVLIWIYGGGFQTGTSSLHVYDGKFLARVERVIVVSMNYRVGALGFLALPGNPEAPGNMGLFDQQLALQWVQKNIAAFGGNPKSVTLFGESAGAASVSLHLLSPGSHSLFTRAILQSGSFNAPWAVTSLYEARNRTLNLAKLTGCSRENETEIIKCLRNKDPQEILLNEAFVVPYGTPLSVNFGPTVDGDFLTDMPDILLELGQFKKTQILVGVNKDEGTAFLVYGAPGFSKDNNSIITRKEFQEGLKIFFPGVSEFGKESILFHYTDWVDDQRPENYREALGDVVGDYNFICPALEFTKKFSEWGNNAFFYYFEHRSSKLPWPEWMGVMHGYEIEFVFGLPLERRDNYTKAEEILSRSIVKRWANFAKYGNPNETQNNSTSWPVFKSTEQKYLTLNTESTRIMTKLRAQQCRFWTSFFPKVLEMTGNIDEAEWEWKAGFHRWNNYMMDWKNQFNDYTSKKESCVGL

In the case of `CCC(C)(C)NCC(O)c1cc(OC(=O)N(C)C)cc(OC(=O)N(C)C)c1` (centres undefined), the kon at Cholinesterase [1] turned out to be 2370 M⁻¹ s⁻¹; at Cholinesterase [2] it was 100000 M⁻¹ s⁻¹.

As for `CCN(C)C(=O)Oc1cc(OC(=O)N(C)CC)cc(C(O)CNC(C)(C)CC)c1` (centres undefined), the kon at Cholinesterase [1] was determined as 2480 M⁻¹ s⁻¹; at Cholinesterase [2], 122000 M⁻¹ s⁻¹.
